How the values were obtained:
[1] = Lipophilicity, log k of the compound by HPLC analysis; assay type: physicochemical
Summary of the method: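 Mobile phase MeOH/water 70:30, 1.0 mL/min, column at 45 °C, samples at 10 °C, photodiode array detection. log k calculated from k.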

[2] = molecular target: Cholinesterase (Equus caballus, UniProt P81908); experiment: Inhibition of equine BChE using after 10 mins by Ellman's method
Summary of the method: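 BChE from equine serum, diluted in phosphate buffer (0.1 M, pH 8). Catalytic activity in the final mixture was 0.14 U/mL. Enzyme was preincubated with compound (dioxane stock diluted in water) for 5 min at 25 °C. Then 0.5 mM DTNB and 0.25 mM acetylthiocholine were added, incubated 10 min at 25 °C, and absorbance read at 412 nm. IC50 taken from %inhibition versus concentration, 3 replicates.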

[3] = molecular target: Acetylcholinesterase (Electrophorus electricus, UniProt O42275); experiment: Inhibition of Electrophorus electricus AChE using acetylthiocholine as substrate after 10 mins by Ellman's method
[4] = Lipophilicity, log P of the compound calculated using ChemOffice software
[5] = system: MCF7; experiment: Growth inhibition of human MCF7 cells at 0.01 to 100 umol/l measured immediately by xCelligence RTCA SP assay; assay type: cell-based
Summary of the method: (§1)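 MCF7 (p37) grown in DMEM with 10% FCS, penicillin-streptomycin and 0.01 mg/mL insulin. Seeded at 75.000 cells/well on impedance E-plates and monitored hourly as cell index. Treated in log phase with compounds in DMSO, 0.01–2500 µmol/L, in triplicate. CI normalized to the last point before addition. Vehicle control 0.1% DMSO; 10% DMSO as 0% viability. IC50 taken at 24 h.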

[6] = system: MCF7; experiment: Growth inhibition of human MCF7 cells at 2500 umol/l measured immediately by xCelligence RTCA SP assay; assay type: cell-based; details: mcf7, 2500 µM; summary of the method: as §1
[7] = system: MCF7; experiment: Growth inhibition of human MCF7 cells at 1000 umol/l measured immediately by xCelligence RTCA SP assay; assay type: cell-based; details: mcf7, 1000 µM; summary of the method: as §1
[8] = system: HepG2; experiment: Growth inhibition of human HepG2 cells at >10 umol/l after 24 hrs by MTS assay; assay type: cell-based; details: hepg2, 24 h
Summary of the method: (§2)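 HepG2 (p13) grown in MEM with 10% FBS, L-glutamine and non-essential amino acids at 37 °C, 5% CO2. Seeded at 10,000 cells/well and treated next day with compounds in DMSO, 12 concentrations (0.001–5000 or 0.001–2500 µmol/L), in triplicate. Controls were untreated cells, 10% DMSO (0% viability), no cells and vehicle. After 24 h, MTS reagent was added for 3.5 h at 37 °C and A490 was read. IC50 from curve fit.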

[9] = system: MCF7; experiment: Cytotoxicity against human MCF7 cells after 24 hrs by xCelligence RTCA SP assay; assay type: cell-based; details: MCF7, 24 h; summary of the method: as §1
[10] = system: HepG2; experiment: Cytotoxicity against human HepG2 cells after 24 hrs by MTS assay; assay type: cell-based; details: HepG2, 24 h; summary of the method: as §2
[11] = system: MCF7; experiment: Growth inhibition of human MCF7 cells at 2500 umol/l measured after 24 hrs by xCelligence RTCA SP assay; assay type: cell-based; details: mcf7, 24 h, 2500 µM; summary of the method: as §1
[12] = system: MCF7; experiment: Growth inhibition of human MCF7 cells at 1000 umol/l measured after 24 hrs by xCelligence RTCA SP assay; assay type: cell-based; details: mcf7, 24 h, 1000 µM; summary of the method: as §1
[13] = system: HepG2; experiment: Growth inhibition of human HepG2 cells at <1000 umol/l after 24 hrs by MTS assay; assay type: cell-based; details: hepg2, 24 h; summary of the method: as §2
[14] = system: HepG2; experiment: Growth inhibition of human HepG2 cells at >1000 umol/l after 24 hrs by MTS assay; assay type: cell-based; details: hepg2, 24 h; summary of the method: as §2
[15] = system: HepG2; experiment: Growth inhibition of human HepG2 cells at <100 umol/l after 24 hrs by MTS assay; assay type: cell-based; details: hepg2, 24 h; summary of the method: as §2
[16] = system: HepG2; experiment: Growth inhibition of human HepG2 cells at >100 umol/l after 24 hrs by MTS assay; assay type: cell-based; details: hepg2, 24 h; summary of the method: as §2

Cholinesterase, sequence (P81908 whole entry): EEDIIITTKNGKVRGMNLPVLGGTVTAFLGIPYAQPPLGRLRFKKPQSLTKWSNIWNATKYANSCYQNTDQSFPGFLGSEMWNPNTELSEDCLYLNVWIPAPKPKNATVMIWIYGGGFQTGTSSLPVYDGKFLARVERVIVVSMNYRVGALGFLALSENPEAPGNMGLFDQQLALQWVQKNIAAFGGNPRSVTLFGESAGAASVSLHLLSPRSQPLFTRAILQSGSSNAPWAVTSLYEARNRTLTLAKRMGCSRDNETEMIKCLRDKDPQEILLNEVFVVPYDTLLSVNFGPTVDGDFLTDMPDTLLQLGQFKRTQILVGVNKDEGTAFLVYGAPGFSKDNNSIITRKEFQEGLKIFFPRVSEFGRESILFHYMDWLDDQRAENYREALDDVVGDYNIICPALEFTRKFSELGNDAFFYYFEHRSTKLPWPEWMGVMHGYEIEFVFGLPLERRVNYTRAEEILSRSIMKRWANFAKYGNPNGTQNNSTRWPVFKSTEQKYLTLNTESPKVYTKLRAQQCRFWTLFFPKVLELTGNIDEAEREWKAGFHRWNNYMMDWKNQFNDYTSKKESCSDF
Acetylcholinesterase, sequence (O42275 whole entry): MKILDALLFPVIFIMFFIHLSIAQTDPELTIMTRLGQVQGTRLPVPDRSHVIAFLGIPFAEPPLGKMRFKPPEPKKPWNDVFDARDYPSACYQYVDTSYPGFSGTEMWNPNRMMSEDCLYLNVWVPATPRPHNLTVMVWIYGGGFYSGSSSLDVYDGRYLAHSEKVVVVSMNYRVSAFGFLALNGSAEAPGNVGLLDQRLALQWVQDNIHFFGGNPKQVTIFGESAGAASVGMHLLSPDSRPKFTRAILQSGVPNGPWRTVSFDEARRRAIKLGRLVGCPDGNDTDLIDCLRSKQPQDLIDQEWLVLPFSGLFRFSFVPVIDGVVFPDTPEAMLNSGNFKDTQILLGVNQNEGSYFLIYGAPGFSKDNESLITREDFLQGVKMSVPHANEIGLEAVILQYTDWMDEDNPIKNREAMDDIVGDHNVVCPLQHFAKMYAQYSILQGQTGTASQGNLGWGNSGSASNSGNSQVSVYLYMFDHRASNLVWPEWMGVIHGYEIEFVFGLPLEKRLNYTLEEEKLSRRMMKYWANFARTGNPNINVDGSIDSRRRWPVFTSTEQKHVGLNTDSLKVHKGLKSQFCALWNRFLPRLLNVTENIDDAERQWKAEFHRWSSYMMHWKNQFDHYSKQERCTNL

SMILES | log K [1] | IC50 [2] [µM] | IC50 [3] [µM] | logP [4] | also measured
CC(C)[C@H](NC(=O)OCC(Cl)(Cl)Cl)C(=O)N[C@H](C)c1nc2ccc(F)cc2s1 | 0.8043 | 26.6 | 30.3 | 4.89 | 
CC(C)[C@H](NC(=O)OCC(F)(F)F)C(=O)N[C@H](C)c1nc2ccc(F)cc2s1 | 0.5643 | 72 | 49.4 | 4.15 | 
CC(C)[C@H](NC(=O)OCC(F)(F)C(F)F)C(=O)N[C@H](C)c1nc2ccc(F)cc2s1 | 0.5237 | 33.8 | 29 | 4.09 | 
CC(C)[C@H](NC(=O)OCC(F)(F)C(F)(F)C(F)(F)F)C(=O)N[C@H](C)c1nc2ccc(F)cc2s1 | 0.9218 | 83.2 | 85.5 | 5.35 | 
CCC[C@H](NC(=O)OC)C(=O)N[C@H](C)c1nc2ccc(F)cc2s1 | 0.4166 | 20.4 | 48.8 | 3.19 | 
CCC[C@H](NC(=O)OCC)C(=O)N[C@H](C)c1nc2ccc(F)cc2s1 | 0.4873 | 14.1 | 34.8 | 3.52 | 
CCCOC(=O)N[C@@H](CCC)C(=O)N[C@H](C)c1nc2ccc(F)cc2s1 | 0.5873 | 19.3 | 28.5 | 4.01 | 
CCC[C@H](NC(=O)OC(C)C)C(=O)N[C@H](C)c1nc2ccc(F)cc2s1 | 0.5752 | 32.2 | 21.3 | 3.84 | growth inhibition (GI) [5]: Non-toxic; growth inhibition (GI) [6]: Toxic; growth inhibition (GI) [7]: Toxic; growth inhibition (GI) [8]: Toxic; IC50 [9]: 1210 µM; IC50 [10]: 273 µM
CCCCOC(=O)N[C@@H](CCC)C(=O)N[C@H](C)c1nc2ccc(F)cc2s1 | 0.7231 | 19.6 | 28 | 4.43 | 
CCC[C@H](NC(=O)OCC(C)C)C(=O)N[C@H](C)c1nc2ccc(F)cc2s1 | 0.7063 | 26.1 | 20.2 | 4.41 | growth inhibition (GI) [5]: Non-toxic; growth inhibition (GI) [6]: Toxic; growth inhibition (GI) [7]: Toxic; growth inhibition (GI) [8]: Toxic; IC50 [9]: 612 µM; IC50 [10]: 275 µM
CCC[C@H](NC(=O)OCCCl)C(=O)N[C@H](C)c1nc2ccc(F)cc2s1 | 0.514 | 54.1 | 35.4 | 3.9 | 
CCC[C@H](NC(=O)OCC(Cl)(Cl)Cl)C(=O)N[C@H](C)c1nc2ccc(F)cc2s1 | 0.8297 | 62.7 | 28.6 | 4.91 | 
CCC[C@H](NC(=O)OCC(F)(F)F)C(=O)N[C@H](C)c1nc2ccc(F)cc2s1 | 0.5825 | 59 | 29.3 | 4.16 | 
CCC[C@H](NC(=O)OCC(F)(F)C(F)F)C(=O)N[C@H](C)c1nc2ccc(F)cc2s1 | 0.5415 | 43.9 | 30.7 | 4.11 | 
CCC[C@H](NC(=O)OCC(F)(F)C(F)(F)C(F)(F)F)C(=O)N[C@H](C)c1nc2ccc(F)cc2s1 | 0.9463 | 59.8 | 46 | 5.37 | 
COC(=O)N[C@H](C(=O)N[C@H](C)c1nc2ccc(F)cc2s1)C(C)C | 0.4113 | 32 | 91.2 | 3.17 | 
CCOC(=O)N[C@H](C(=O)N[C@H](C)c1nc2ccc(F)cc2s1)C(C)C | 0.4834 | 35.6 | 153 | 3.51 | growth inhibition (GI) [5]: Non-toxic; growth inhibition (GI) [11]: Non-toxic; growth inhibition (GI) [12]: Non-toxic; growth inhibition (GI) [6]: Toxic; growth inhibition (GI) [7]: Toxic; growth inhibition (GI) [13]: Non-toxic; growth inhibition (GI) [14]: Toxic; IC50 [9]: > 4390 µM; IC50 [10]: > 5000 µM
CCCOC(=O)N[C@H](C(=O)N[C@H](C)c1nc2ccc(F)cc2s1)C(C)C | 0.5851 | 70.4 | 109 | 3.99 | growth inhibition (GI) [5]: Non-toxic; growth inhibition (GI) [12]: Non-toxic; growth inhibition (GI) [6]: Toxic; growth inhibition (GI) [7]: Toxic; growth inhibition (GI) [15]: Non-toxic; growth inhibition (GI) [16]: Toxic; IC50 [9]: 4390 µM; IC50 [10]: 1730 µM
CCCCOC(=O)N[C@H](C(=O)N[C@H](C)c1nc2ccc(F)cc2s1)C(C)C | 0.7135 | 62.5 | 68.1 | 4.41 | 
CC(C)COC(=O)N[C@H](C(=O)N[C@H](C)c1nc2ccc(F)cc2s1)C(C)C | 0.7041 | 41.1 | 49.3 | 4.39 | 
CC(C)[C@H](NC(=O)OCCCl)C(=O)N[C@H](C)c1nc2ccc(F)cc2s1 | 0.5014 | 54.2 | 47.5 | 3.88 | 
CC(C)[C@H](NC(=O)OCCBr)C(=O)N[C@H](C)c1nc2ccc(F)cc2s1 | 0.5418 |  | 47.2 | 4 | 
CC(C)OC(=O)N[C@H](C(=O)N[C@H](C)c1nc2ccc(F)cc2s1)C(C)C [BENTHIAVALICARB-ISOPROPYL] | 0.5725 | 41.1 | 95 | 3.82 | 
COc1ccc2c3c1O[C@H]1C[C@@H](O)C=C[C@@]31CCN(C)C2 [GALANTAMINE] |  |  |  | 1.41 | 
CCN(C)C(=O)Oc1cccc([C@H](C)N(C)C)c1 [RIVASTIGMINE] |  |  |  | 2.36 | 

Reference: ChEMBL document CHEMBL2331490, “Synthesis and in vitro evaluation of new derivatives of 2-substituted-6-fluorobenzo[d]thiazoles as cholinesterase inhibitors” (Bioorg Med Chem, 2013)
